Converted amounts (≈) assume the structure as drawn.
Legend:
[1] = tested on: HCT-116; assay: Antiproliferative activity against human HCT116 cells; assay type: cell-based
[2] = tested on: HUVEC; assay: Selectivity ratio of IC50 for human HCT116 cells to IC50 for HUVEC cells
[3] = tested on: HUVEC; assay: Antiangiogenic activity in HUVEC assessed as inhibition of VEGF-induced cell proliferation after 4 days; assay type: functional, cell-based; details: Homo sapiens, 96 h
Method in brief: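 HUVECs maintained in RPMI1640 with 10% FCS, 50 μg/mL heparin and ECGS, then seeded at 3000 cells/well in RPMI1640 with 5% FCS and 20 ng/mL VEGF, with compound at serially diluted concentrations. Incubated at 37 °C, 5% CO₂. Read-out is Cell Counting Kit-8, absorbance at 450 nm. Inhibition = (1−T/C)×100 against untreated control.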

[4] = Solubility of the compound in fasted state simulated intestinal fluid at 10 mM after 2 hrs by HPLC-UV analysis; assay type: physicochemical
Method in brief: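 Triplicate samples made from 10 mM DMSO stocks. DMSO evaporated (1 h), residue dissolved in FaSSIF and shaken 2 h. Solutions filtered, filtrate analysed by UV or HPLC-UV against a four-point calibration curve from the stocks. Result in µg/mL.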

[5] = Clearance in mouse liver microsome at 5 uM after 60 mins by LC-MS/MS analysis; assay type: ADME; details: liver microsomes, read-out: CLH
Method in brief: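 Test compound at 5 µM incubated with mouse liver microsomes, 1.0 mg protein/mL, in 50 mM potassium phosphate pH 7.4 at 37 °C. Started by adding NADPH generating system (glucose 6-phosphate 3.2 mM, β-NADP 2.6 mM, MgCl2 6.5 mM). Substrate depletion measured against internal standard. Intrinsic clearance is the first-order decay constant normalized to protein.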

[6] = tested on: Calu-6; assay: Antiangiogenic activity in human Calu6 cells xenografted in BALB/c mouse assessed as microvessel density reduction at 300 mg/kg, po after 11 days by immunohistochemical staining method; assay type: functional; design: scale not given: the % may be the effect or the level left; details: dose 600 mg/kg, in the assay text read “600 mg/kg” for “300 mg/kg”
Method in brief: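 Female Balb/c nude mice given Calu-6 cells s.c. in the flank, 5.0×10⁶ cells per mouse. Dosing was oral, once daily for 11 days, starting once tumors reached 150 mm³. Tumors taken 24 h after the last dose and frozen-sectioned from the mid-portion. Vessels stained with anti-mouse CD31 and counted by image analysis. Density decrease expressed against control.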

[7] = molecular target: Vascular endothelial growth factor receptor 2 (Homo sapiens, UniProt P35968); assay: Inhibition of VEGFR2
Chain of Vascular endothelial growth factor receptor 2 (P35968 whole entry): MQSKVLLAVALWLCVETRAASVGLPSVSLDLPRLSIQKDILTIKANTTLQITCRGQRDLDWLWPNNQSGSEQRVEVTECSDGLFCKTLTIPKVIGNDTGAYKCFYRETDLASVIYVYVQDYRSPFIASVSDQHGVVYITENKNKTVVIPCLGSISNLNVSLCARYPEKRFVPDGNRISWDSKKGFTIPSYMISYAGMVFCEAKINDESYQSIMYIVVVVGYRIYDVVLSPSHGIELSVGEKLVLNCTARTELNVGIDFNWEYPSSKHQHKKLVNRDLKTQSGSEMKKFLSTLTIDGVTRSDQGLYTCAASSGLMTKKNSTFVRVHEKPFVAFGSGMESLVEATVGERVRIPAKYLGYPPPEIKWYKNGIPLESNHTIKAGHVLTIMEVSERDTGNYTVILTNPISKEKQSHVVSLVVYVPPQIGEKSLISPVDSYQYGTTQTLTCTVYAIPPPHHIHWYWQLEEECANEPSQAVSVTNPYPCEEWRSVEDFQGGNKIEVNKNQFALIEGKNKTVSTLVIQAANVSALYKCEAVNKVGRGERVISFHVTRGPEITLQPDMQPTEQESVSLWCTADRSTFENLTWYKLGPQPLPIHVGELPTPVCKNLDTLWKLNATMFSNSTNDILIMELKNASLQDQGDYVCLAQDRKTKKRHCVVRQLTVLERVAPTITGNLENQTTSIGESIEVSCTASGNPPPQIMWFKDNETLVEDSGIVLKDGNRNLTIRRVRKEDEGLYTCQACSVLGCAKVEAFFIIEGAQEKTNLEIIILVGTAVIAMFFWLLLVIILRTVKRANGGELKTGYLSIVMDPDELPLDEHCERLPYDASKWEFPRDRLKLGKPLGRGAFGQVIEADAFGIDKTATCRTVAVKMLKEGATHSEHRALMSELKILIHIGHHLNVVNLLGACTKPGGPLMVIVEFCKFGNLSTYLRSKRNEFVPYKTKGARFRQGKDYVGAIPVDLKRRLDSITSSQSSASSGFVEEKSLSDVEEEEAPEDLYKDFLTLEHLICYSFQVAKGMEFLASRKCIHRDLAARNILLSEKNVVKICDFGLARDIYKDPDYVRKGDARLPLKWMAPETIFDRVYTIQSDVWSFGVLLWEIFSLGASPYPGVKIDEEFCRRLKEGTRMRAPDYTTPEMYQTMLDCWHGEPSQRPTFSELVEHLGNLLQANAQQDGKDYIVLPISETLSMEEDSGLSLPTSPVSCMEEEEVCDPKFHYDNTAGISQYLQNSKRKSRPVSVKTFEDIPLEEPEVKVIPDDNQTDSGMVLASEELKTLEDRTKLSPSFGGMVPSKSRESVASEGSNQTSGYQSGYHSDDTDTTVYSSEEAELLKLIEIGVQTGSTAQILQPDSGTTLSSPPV

[8] = tested on: Calu-6; assay: Antitumor activity against human Calu6 cells xenografted in BALB/c mouse assessed as tumor growth inhibition at 600 mg/kg, po for 11 days relative to control; assay type: functional; details: Calu-6, 264 h, read-out: TGI
Method in brief: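 Calu-6 cells in Hanks' balanced salt solution implanted s.c. in the flank of female Balb/c nude mice, 5.0×10⁶ per mouse. Oral dosing once daily for 11 days, starting at tumor volume 150 mm³. Volume = 1/2 × long × short². Tumor growth inhibition taken from change in volume of the treated group against change in controls.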

| Compound | IC50 [1] [µM] | Ratio IC50 [2] | IC50 [3] [µM] | solubility at 2 h, 10000 µM [4] [µg/mL] | microsomal CLint at 5 µM [5] [µL/min/mg] | Activity [6] [%] | IC50 [7] [µM] | inhibition in vivo at 600 mg/kg [8] [%] |
| --- | --- | --- | --- | --- | --- | --- | --- | --- |
| COc1ccc(C(N)=O)cc1/C=C/c1ccc(Cl)cc1F | > 10 | >5.9 | 1.7 | – | – | – | – | – |
| COc1ccc(C(N)=O)cc1/C=C/c1ccc(C)cc1 | 48 | 30 | 1.6 | – | – | – | – | – |
| COc1ccc(C(N)=O)cc1/C=C/c1cccc(F)c1 | > 50 | >6 | 8.3 | – | – | – | – | – |
| COc1ccc(C(=O)N(C)C)cc1/C=C/c1ccc(Cl)cc1 | 35 | 14 | 2.5 | – | – | – | – | – |
| COc1ccc(C(=O)NC(CO)CO)cc1/C=C/c1ccc(Cl)cc1 | 14 | 9.3 | 1.5 | 251 (≈ 694 µM) | 8 | – | – | – |
| COc1ccc(C(N)=O)cc1/C=C\c1ccc(Cl)cc1 | 29 | 10 | 2.9 | 137 (≈ 476 µM) | 544 | – | – | – |
| COc1ccc(C(N)=O)cc1/C=C/c1ccc(Cl)c(Cl)c1 | 11 | 20 | 0.56 | – | – | – | – | – |
| COc1ccc(C(N)=O)cc1/C=C/c1ccccc1C | 11 | 4.8 | 2.3 | – | – | – | – | – |
| CCOc1ccc(C(N)=O)cc1/C=C/c1ccc(Cl)cc1 | 1.7 | 8.9 | 0.19 | 10 (≈ 33.1 µM) | 123 | – | – | – |
| COc1ccc(C(N)=O)cc1/C=C/c1ccc(Br)cc1 | 22 | 39 | 0.56 | – | – | – | – | – |
| COc1ccc(C(N)=O)cc1/C=C/c1cccc(C#N)c1 | 19 | 0.4 | 49 | – | – | – | – | – |
| COc1ccc(/C=C/c2cc(C(N)=O)ccc2OC)cc1 | 19 | 2.2 | 8.8 | – | – | – | – | – |
| COc1ccc(C(N)=O)cc1/C=C/c1ccc(C#N)cc1 | 16 | 5.2 | 3.1 | – | – | – | – | – |
| COc1ccc(C(N)=O)cc1/C=C/c1cccc(C)c1 | 23 | 5.9 | 3.9 | – | – | – | – | – |
| COc1ccc(C(N)=O)cc1/C=C/c1ccccc1Cl | > 50 | 2.2 | 23 | – | – | – | – | – |
| COc1ccc(C#N)cc1COc1ccc(Cl)c(C)c1 | > 50 | >33 | 1.5 | – | – | – | – | – |
| CCCOc1ccc(C(N)=O)cc1/C=C/c1ccc(Cl)cc1 | > 50 | 38 | 1.3 | 4 (≈ 12.7 µM) | 83 | – | – | – |
| Cc1cc(OCc2cccc(C#N)c2)ccc1Cl | 45 | 4.1 | 11 | – | – | – | – | – |
| COc1ccc(C(=O)NCC(O)CO)cc1/C=C/c1ccc(Cl)cc1 (stereo not given) | 12 | – | 0.4 | 317 (≈ 876 µM) | 10 | – | – | – |
| CCNC(=O)c1ccc(OC)c(/C=C/c2ccc(Cl)cc2)c1 | 15 | 94 | 0.16 | 9 (≈ 28.5 µM) | 187 | – | – | – |
| COc1ccc(C(C)=O)cc1COc1cccc(C)c1 | 24 | 8.6 | 2.8 | – | – | – | – | – |

| Compound | IC50 [1] [µM] | Ratio IC50 [2] | IC50 [3] [µM] | solubility at 2 h, 10000 µM [4] [µg/mL] | microsomal CLint at 5 µM [5] [µL/min/mg] | Activity [6] [%] | IC50 [7] [µM] | inhibition in vivo at 600 mg/kg [8] [%] |
| --- | --- | --- | --- | --- | --- | --- | --- | --- |
| COc1ccc(C(N)=O)cc1/C=C/c1ccccc1 | 36 | 15 | 2.4 | – | – | – | – | – |
| CN(C)CCOc1ccc(C(N)=O)cc1/C=C/c1ccc(Cl)cc1 | 4.9 | 0.6 | 8.4 | 109 (≈ 316 µM) | 288 | – | – | – |
| CN1CCN(CCOc2ccc(C(N)=O)cc2/C=C/c2ccc(Cl)cc2)CC1 | 7.5 | 0.8 | 9.5 | 164 (≈ 410 µM) | 251 | – | – | – |
| COc1ccc(C(N)=O)cc1/C=C/c1ccc(Cl)cc1Cl | > 50 | >19 | 2.6 | – | – | – | – | – |
| COc1ccc(C(=O)NCCO)cc1/C=C/c1ccc(Cl)cc1 | 17 | 19 | 0.91 | 16 (≈ 48.2 µM) | 73 | – | – | – |
| COc1ccc(C(N)=O)cc1C(=O)Nc1ccc(Cl)cc1 | > 50 | >9 | 5.5 | 5 (≈ 16.4 µM) | 16 | – | – | – |
| COc1ccc(C(N)=O)cc1/C=C/c1ccccc1F | 26 | 13 | 2 | – | – | – | – | – |
| COc1ccc(C(N)=O)cc1/C=C/c1ccc(C(C)(C)C)cc1 | 20 | 54 | 0.37 | – | – | – | – | – |
| COc1ccc(C(N)=O)cc1/C=C/c1ccc([N+](=O)[O-])cc1 | 22 | 4.7 | 4.7 | – | – | – | – | – |
| CNC(=O)c1ccc(OC)c(/C=C/c2ccc(Cl)cc2)c1 | 16 | 84 | 0.19 | 24 (≈ 79.5 µM) | 331 | – | – | – |
| NC(=O)c1ccc(OCCOCCO)c(/C=C/c2ccc(Cl)cc2)c1 | 38 | – | 11 | 74 (≈ 205 µM) | 247 | – | – | – |
| COC(=O)c1ccc(OC)c(COc2ccc(Cl)c(C)c2)c1 | 23 | 10 | 2.3 | – | – | – | – | – |
| COc1ccccc1/C=C/c1cc(C(N)=O)ccc1OC | > 50 | >8.8 | 5.7 | – | – | – | – | – |
| CCc1ccc(OC)c(COc2ccc(Cl)c(C)c2)c1 | 43 | 1.1 | 40 | – | – | – | – | – |
| COc1ccc(C(N)=O)cc1/C=C/c1ccc(F)cc1 | 24 | 11 | 2.1 | – | – | – | – | – |
| COc1ccc(C(N)=O)cc1/C=C/c1ccc(C(F)(F)F)cc1 | 35 | 40 | 0.88 | – | – | – | – | – |
| COc1ccc(C(C)=O)cc1COc1ccc(Cl)c(C)c1 | 34 | 26 | 1.3 | – | – | 15 | > 50 | 34 |
| COc1ccc(C(N)=O)cc1/C=C/c1ccccc1OC(F)(F)F | 36 | 4 | 8.9 | – | – | – | – | – |
| COc1ccc(C(C)=O)cc1COc1ccc(Cl)cc1 | 39 | 33 | 1.2 | – | – | – | – | – |
| COc1ccc(C(N)=O)cc1/C=C/c1cccc(Cl)c1 | 15 | 0.6 | 24 | – | – | – | – | – |
| COc1ccc(C(=O)O)cc1COc1ccc(Cl)c(C)c1 | > 50 | – | > 50 | – | – | – | – | – |
